How the values were obtained:
ABL1 = ABL1 (Homo sapiens, UniProt P00519); test: SelectScreen kinase profiling, ABL1; format: biochemical; details: read-out: Mean % inhibition at 10 μM, ABL1, 10 μM
Procedure, shortened: (§1)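 Test compound was screened at a single 10 μM concentration through an outsourced kinase selectivity panel (SelectScreen). Percent inhibition of each kinase was determined by time-resolved FRET assay.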

ERBB2 (HER2) = ERBB2 (HER2) (Homo sapiens, UniProt P04626); test: SelectScreen kinase profiling, HER2; format: biochemical; details: read-out: Mean % inhibition at 10 μM, ERBB2 (HER2), 10 μM
Sequence of ERBB2 (HER2) (P04626 23-1255): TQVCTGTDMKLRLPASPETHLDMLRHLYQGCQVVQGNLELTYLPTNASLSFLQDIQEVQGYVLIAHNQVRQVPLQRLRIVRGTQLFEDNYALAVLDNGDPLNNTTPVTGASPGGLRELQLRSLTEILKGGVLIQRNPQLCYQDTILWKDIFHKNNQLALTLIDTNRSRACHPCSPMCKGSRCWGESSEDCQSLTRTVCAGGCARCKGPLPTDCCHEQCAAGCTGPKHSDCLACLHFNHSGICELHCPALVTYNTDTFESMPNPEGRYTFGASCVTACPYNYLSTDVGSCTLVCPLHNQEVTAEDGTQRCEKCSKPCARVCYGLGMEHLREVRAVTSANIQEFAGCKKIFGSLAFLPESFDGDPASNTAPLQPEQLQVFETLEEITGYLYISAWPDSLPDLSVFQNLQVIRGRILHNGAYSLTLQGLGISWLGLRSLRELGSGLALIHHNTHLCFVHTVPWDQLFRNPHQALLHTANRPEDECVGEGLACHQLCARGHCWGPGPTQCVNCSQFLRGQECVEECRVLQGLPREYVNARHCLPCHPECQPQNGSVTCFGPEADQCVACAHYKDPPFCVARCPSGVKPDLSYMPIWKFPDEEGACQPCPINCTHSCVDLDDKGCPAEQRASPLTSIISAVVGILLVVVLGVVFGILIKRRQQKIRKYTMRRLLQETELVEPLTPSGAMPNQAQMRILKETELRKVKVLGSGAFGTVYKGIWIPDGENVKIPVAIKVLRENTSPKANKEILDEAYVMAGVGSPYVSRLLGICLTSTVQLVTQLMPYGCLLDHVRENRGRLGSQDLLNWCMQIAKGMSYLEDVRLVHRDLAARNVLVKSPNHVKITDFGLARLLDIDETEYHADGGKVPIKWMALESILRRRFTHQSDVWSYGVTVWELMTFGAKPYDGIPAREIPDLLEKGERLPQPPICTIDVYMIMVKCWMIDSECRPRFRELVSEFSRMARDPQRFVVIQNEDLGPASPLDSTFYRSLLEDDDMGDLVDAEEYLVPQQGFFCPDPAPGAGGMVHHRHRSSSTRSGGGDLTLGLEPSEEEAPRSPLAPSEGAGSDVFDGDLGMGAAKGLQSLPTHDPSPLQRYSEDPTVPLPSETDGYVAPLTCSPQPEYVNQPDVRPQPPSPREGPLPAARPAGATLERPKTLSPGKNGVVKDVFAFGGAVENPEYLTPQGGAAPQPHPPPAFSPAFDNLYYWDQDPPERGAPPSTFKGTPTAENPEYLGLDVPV
Procedure, shortened: as §1

IGF1R = IGF1R (Homo sapiens, UniProt P08069); test: SelectScreen kinase profiling, IGF1R; format: biochemical; details: read-out: Mean % inhibition at 10 μM, IGF1R, 10 μM
Sequence of IGF1R (P08069 31-1367): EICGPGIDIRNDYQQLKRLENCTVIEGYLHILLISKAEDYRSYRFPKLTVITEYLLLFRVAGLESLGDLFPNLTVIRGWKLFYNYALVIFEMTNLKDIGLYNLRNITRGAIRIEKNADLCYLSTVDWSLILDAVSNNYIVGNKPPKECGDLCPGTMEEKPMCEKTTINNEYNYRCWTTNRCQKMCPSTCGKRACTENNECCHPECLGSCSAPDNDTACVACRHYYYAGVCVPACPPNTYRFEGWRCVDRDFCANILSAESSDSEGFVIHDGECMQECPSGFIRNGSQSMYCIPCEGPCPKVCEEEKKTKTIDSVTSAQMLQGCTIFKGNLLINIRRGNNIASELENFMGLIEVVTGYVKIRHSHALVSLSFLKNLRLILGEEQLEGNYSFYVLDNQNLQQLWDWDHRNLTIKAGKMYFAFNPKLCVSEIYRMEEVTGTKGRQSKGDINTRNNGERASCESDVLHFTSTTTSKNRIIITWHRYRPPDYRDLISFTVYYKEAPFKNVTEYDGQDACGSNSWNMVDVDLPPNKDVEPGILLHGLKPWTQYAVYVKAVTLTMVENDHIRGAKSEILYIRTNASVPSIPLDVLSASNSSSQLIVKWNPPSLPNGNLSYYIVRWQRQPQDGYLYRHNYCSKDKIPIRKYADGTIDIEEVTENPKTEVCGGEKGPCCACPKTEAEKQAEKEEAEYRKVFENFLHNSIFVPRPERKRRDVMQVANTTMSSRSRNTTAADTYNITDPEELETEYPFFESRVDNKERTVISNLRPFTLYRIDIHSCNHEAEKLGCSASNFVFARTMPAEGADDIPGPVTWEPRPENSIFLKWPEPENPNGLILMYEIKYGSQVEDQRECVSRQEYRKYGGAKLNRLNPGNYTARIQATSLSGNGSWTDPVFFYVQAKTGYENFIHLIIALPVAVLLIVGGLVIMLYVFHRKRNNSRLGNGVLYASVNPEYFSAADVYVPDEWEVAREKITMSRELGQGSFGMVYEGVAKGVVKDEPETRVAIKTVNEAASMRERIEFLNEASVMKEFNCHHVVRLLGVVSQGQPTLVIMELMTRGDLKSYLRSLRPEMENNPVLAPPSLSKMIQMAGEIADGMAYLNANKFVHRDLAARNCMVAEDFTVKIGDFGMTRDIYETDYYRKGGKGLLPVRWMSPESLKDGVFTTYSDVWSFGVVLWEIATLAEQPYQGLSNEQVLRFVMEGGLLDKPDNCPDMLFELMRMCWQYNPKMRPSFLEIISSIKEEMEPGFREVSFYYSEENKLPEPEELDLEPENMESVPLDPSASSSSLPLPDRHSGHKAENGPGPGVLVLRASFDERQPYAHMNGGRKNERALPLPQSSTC
Procedure, shortened: as §1

MST1R (RON) = MST1R (RON) (Homo sapiens, UniProt Q04912); test: SelectScreen kinase profiling, MST1R; format: biochemical; details: read-out: Mean % inhibition at 10 μM, MST1R (RON), 10 μM
Sequence of MST1R (RON) (Q04912 25-1400): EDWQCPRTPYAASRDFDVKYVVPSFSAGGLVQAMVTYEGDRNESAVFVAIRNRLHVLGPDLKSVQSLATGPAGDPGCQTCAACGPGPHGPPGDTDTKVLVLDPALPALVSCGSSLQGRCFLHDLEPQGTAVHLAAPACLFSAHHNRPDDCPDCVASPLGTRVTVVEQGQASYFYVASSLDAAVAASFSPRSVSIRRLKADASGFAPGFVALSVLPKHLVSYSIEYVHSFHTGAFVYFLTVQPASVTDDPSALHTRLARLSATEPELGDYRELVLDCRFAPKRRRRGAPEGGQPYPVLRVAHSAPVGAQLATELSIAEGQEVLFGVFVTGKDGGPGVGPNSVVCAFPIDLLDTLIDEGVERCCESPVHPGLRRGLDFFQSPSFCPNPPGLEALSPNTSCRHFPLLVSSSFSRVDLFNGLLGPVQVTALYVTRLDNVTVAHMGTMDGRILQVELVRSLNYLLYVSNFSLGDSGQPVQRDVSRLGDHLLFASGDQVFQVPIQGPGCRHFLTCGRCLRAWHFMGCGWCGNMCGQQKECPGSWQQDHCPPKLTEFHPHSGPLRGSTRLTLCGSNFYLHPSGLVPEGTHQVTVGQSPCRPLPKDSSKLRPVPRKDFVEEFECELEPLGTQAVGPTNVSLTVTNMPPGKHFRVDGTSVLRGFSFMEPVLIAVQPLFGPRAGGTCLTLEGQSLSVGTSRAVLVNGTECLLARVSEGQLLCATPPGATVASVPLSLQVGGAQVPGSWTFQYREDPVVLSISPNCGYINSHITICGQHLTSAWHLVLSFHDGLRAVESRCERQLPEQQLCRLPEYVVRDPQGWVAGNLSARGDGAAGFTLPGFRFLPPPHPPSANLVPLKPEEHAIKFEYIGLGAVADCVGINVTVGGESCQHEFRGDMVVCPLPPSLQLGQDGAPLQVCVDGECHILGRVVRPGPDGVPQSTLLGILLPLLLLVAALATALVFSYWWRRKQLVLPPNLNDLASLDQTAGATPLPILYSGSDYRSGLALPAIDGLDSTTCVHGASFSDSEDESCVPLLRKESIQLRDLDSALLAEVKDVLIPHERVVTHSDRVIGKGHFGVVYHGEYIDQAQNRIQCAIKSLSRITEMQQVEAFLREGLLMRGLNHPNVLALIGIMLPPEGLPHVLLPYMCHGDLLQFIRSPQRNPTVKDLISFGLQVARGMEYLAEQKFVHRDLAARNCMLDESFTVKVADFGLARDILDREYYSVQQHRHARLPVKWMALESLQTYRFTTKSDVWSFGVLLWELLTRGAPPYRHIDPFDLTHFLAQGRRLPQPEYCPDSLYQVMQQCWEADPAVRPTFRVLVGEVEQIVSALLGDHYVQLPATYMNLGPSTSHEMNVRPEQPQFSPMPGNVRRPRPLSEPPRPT
Procedure, shortened: as §1

[1] = test system: MCF-10A mammary epithelial cells; test: Cytotoxicity assay; format: cell-based; details: 24 h, MTT
MDA-MB-231 cells = test: Lactate dehydrogenase; format: cell-based; details: MDA-MB-231, effective anticancer concentrations, 24 h
Procedure, shortened: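 MDA-MB-231 cells were seeded at 3 × 10^4 cells/well and allowed to attach, then exposed to test compound in medium with 5% FBS for 24 h at 37 °C, 5% CO2. Controls: Triton X-100 wells (maximum release) and […], in triplicate. Supernatant was incubated with NAD+/lactic acid/INT/diaphorase for 30 min at rt, and A490 was read. % cytotoxicity was calculated relative to spontaneous and maximum release.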

[2] = test system: c-Met phosphorylation in MDA-MB-231 cells; test: Western blot of c-Met phosphorylation in cells; format: cell-based, human; details: MDA-MB-231, Western blot, 72 h
[3] = test system: p-Akt, p-mTOR, p-FAK, paxillin, p-MAPK in MDA-MB-231 cells; test: Western blot of c-Met downstream effectors in cells; format: cell-based, human; details: MDA-MB-231, Western blot
Procedure, shortened: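 MDA-MB-231 cells were seeded at 5 × 10^5 per 100 mm dish, attached overnight, then treated with test compound or DMSO vehicle for 72 h in serum-reduced medium with 10 ng/ml HGF. Lysates (30 μg) were run on Tris/glycine/SDS gels and transferred to PVDF. Blots were blocked 2 h in 5% BSA/TBST, probed with primary antibodies overnight at 4 °C and HRP secondaries 1 h at rt, and detected by chemiluminescence.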

[4] = test system: MDA-MB-231/GFP tumor cells; test: Breast cancer xenograft in athymic nude mice; format: in vivo; details: 10 mg/kg i.p., 3X/week, throughout the study
Procedure, shortened: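 Female athymic nude mice (5–6 weeks old) received 1 × 10^6 MDA-MB-231/GFP cells in RPMI-1640 into the mammary fat pad. At about 50 mm3 (day 10), mice were randomized, 5 per group. Test compound was dissolved as a DMSO stock, diluted in sterile PBS with 0.1% Tween 80, and given i.p. at 10 mg/kg three times weekly. Controls got the same vehicle volume. Body weight was monitored regularly.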

[5] = test system: p-c-Met in MDA-MB-231/GFP tumors; test: Western blot of p-c-Met in excised xenograft tumors; format: in vivo, athymic nude mice; details: 10 mg/kg i.p., 3X/week, vs vehicle-treated control
Procedure, shortened: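 Xenografts were MDA-MB-231/GFP cells in the mammary fat pad of female athymic nude mice, 5 per group. Test compound (i.p., 10 mg/kg, 3×/week) or vehicle (DMSO stock diluted in PBS/0.1% Tween 80) was given. At termination, tumors were excised, snap-frozen, homogenized and lysed. Lysates were immunoblotted for p-c-Met: SDS gels, PVDF, 5% BSA/TBST block, primary antibodies overnight at 4 °C, HRP secondaries, chemiluminescence.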

Sequence of ABL1 (P00519 whole entry): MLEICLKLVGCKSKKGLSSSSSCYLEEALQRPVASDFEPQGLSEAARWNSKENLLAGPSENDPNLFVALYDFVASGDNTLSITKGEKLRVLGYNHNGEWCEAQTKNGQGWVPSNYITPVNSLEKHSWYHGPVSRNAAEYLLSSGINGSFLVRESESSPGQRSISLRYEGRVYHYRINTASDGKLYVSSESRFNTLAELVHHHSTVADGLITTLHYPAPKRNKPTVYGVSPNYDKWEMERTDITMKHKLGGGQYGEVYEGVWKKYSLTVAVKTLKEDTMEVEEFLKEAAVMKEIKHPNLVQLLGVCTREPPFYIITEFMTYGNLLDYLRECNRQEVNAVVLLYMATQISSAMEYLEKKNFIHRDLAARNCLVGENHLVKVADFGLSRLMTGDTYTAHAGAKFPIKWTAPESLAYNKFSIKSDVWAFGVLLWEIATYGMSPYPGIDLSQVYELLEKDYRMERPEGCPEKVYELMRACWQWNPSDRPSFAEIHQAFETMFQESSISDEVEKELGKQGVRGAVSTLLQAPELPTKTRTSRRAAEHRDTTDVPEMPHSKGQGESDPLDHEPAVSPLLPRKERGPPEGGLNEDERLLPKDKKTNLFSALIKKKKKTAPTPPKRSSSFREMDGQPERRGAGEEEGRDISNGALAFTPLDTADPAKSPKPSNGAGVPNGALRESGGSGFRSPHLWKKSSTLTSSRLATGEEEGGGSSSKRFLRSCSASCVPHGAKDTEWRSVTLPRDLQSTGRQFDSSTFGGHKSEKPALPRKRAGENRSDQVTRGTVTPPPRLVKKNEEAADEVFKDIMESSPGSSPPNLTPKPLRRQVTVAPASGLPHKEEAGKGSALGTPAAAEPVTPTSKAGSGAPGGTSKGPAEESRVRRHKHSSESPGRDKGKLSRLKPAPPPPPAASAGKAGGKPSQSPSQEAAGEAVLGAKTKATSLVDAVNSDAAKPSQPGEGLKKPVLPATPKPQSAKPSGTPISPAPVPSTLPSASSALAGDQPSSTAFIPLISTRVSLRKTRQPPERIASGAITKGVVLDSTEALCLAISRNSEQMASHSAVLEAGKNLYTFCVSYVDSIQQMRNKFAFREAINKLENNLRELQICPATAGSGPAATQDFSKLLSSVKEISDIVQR

Q: Which results are given for C/C1=C\[C@H](OC(=O)Nc2cc(C(F)(F)F)cc(C(F)(F)F)c2)C[C@](C)(O)/C=C/[C@H](C(C)C)CC/C(C)=C/CC1 [Compound 20, 6-O-[(N-(3,5-bis-(trifluoromethyl)phenyl)carbamoyl)]-(1S,2E,4S,7E,11E)-2,7,11-cembratriene-4,6-diol]?
A: inhibition at 10 µM (ABL1): 30 to 35%; inhibition at 10 µM (ERBB2 (HER2)): 23%; inhibition at 10 µM (IGF1R): 30 to 35%; inhibition at 10 µM (MST1R (RON)): 30 to 35%; cellular death at effective doses [1]: didn’t induce a significant cellular death; LDH release (necrosis marker) (MDA-MB-231 cells): minimal; effect on p-Met (phosphorylated c-Met) level [2]: significant concentration-dependent downregulation; levels of p-Akt, p-mTOR and p-FAK [3]: significant reductions; paxillin phosphorylation [3]: phosphorylation reduction; p-MAPK level ([3]; compared to untreated cells): dose-dependent downregulation; average body weight difference between treatment and vehicle groups [4]: non-significant; level of p-c-Met in excised tumors [5]: significant decrease
